Where a name gives a salt, the structure may show the parent alone. Active and inactive are the calls of the source. The rule behind the calls is not given here.
Legend:
[1] = system: Plasmodium falciparum; assay: Antiplasmodial activity against Plasmodium falciparum; assay type: functional, organism-based
Outline: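 P. falciparum (K1 and 3D7) kept in continuous Trager–Jensen culture and tested at 1–2% initial parasitemia and 3% hematocrit. DMSO stocks (5 mg/mL) were diluted in complete medium across a 100–0.006 range and tested in triplicate for 48 h at 37°C. Growth was read by optical microscopy as IGP% = 100[1 − (parasitemia with sample / untreated control parasitemia)].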

[2] = system: Plasmodium berghei; assay: Antimalarial activity against Plasmodium berghei infected in mouse assessed as suppression of parasitemia at 10 mg/kg, po by Peters 4 day suppressive test; assay type: functional; conditions: 96 h
[3] = system: Plasmodium berghei; assay: Antimalarial activity against Plasmodium berghei infected in mouse assessed as mouse mean survival time at 50 mg/kg, po; assay type: functional
[4] = system: Plasmodium falciparum; assay: Antiplasmodial activity against multi-drug resistant Plasmodium falciparum K1 in human erythrocytes assessed as growth inhibition after 48 hrs by optical microscopy; assay type: functional, organism-based; conditions: K1, 48 h
Outline: (§1)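 Parasites were kept in continuous culture by the Trager and Jensen method. The microtest used 1–2% initial parasitemia and 3% hematocrit. Samples came from 5 mg/mL DMSO stocks, serially diluted in complete medium and added to parasitized red cells in triplicate. Plates were incubated 48 h at 37°C and read by optical microscopy. Growth inhibition % = 100[1 − (parasitemia with sample/parasitemia of untreated controls)].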

[5] = system: Plasmodium falciparum; assay: Antiplasmodial activity against drug susceptible Plasmodium falciparum 3D7 NF54 isolate in human erythrocytes assessed as growth inhibition after 48 hrs by optical microscopy; assay type: functional, organism-based; conditions: 3D7 NF54, 48 h; outline: as §1
[6] = Cytotoxicity against mouse macrophages after 18 hrs by MTT assay; assay type: cell-based; conditions: Macrophage
[7] = Selectivity index, ratio of IC50 for mouse macrophages to IC50 for Plasmodium falciparum
[8] = system: MRC5; assay: Cytotoxicity against human MRC5 cells after 48 hrs by Alamar blue assay; assay type: cell-based; conditions: MRC5, 48 h
Outline: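 MRC-5 fetal lung fibroblasts were grown in DMEM with 10% FBS, 2 mM glutamine and penicillin/streptomycin at 37°C under 5% CO2, seeded at 10^4 cells/well, and dosed with DMSO-dissolved compounds after 24 h for 48 h. Negative controls had 0.1% DMSO. Alamar Blue was added 2 h before the end, with fluorescence read at 530–560 nm excitation and 590 nm emission.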

[9] = system: Plasmodium berghei; assay: Antimalarial activity against Plasmodium berghei infected in mouse assessed as suppression of parasitemia at 50 mg/kg, po after 5 to 7 days; assay type: functional
[10] = system: Plasmodium berghei; assay: Antimalarial activity against Plasmodium berghei infected in mouse assessed as suppression of parasitemia at 10 mg/kg, po after 5 to 7 days; assay type: functional
[11] = system: Plasmodium berghei; assay: Antimalarial activity against Plasmodium berghei infected in mouse assessed as total elimination of parasitemia at 50 mg/kg, po after 5 to 7 days; assay type: functional, organism-based; parameters: dose 50 mg/kg

Row | Structure (SMILES) | IC50 ([1]; Plasmodium falciparum) [nM] | IC50 [4] [nM] | IC50 [5] [nM] | IC50 [6] [nM] | further results
1 | Cc1c2c(c(C)c3c1[nH]c1ccccc13)C=NCC2 | 1010 | – | – | – | –
2 | Cc1c2ccncc2c(C)c2c1[nH]c1ccccc12 [ELLIPTECINE] | 1130 | 810 | 350 | > 140000 | inhibition in vivo at 10 mg/kg [2]: 70%; MST [3]: >40 days; Ratio IC50 [7]: >290
3 | C=C[C@H]1CN2CC[C@H]1C[C@H]2[C@H](O)c1ccnc2ccc(OC)cc12 [QUININE SULFATE] | – | 120 | 150 | > 140000 | –
4 | Cc1c2c(c(C)c3c1[nH]c1ccccc13)CN(C)CC2 | – | 4200 | 13000 | – | IC50 [8]: > 50 µg/mL
5 | CCN(CC)CCCC(C)Nc1ccnc2cc(Cl)ccc12 (stereo not drawn) [CHLOROQUINE PHOSPHATE] | – | – | – | > 140000 | –
6 | Cc1nccc2c(C)c3[nH]c4ccccc4c3cc12 | – | – | 1200 | > 140000 | inhibition in vivo at 50 mg/kg [9]: 90%; inhibition in vivo at 10 mg/kg [10]: 48%; Ratio IC50 [7]: >290
7 | Cc1c2ccncc2c(C)c2c1[nH]c1c([N+](=O)[O-])cccc12 | – | 13000 | 17000 | – | IC50 [8]: > 50 µg/mL
8 | Cc1c2ccncc2c(C)c2c1[nH]c1ccc(O)cc12 | 300 | – | – | – | –
9 | Cc1c2ccncc2c(C)c2c1[nH]c1ccc([N+](=O)[O-])cc12 | – | 550 | – | – | –
10 | COc1ccc2[nH]c3c(C)c4ccncc4c(C)c3c2c1 | 1150 | – | – | – | –
11 | Cc1c2ccncc2c(C)c2c1[nH]c1ccccc12 [listing 1 of 2 here] | – | – | – | – | IC50 [1]: 600 nM
12 | Cc1c2ccncc2c(C)c2c1[nH]c1ccccc12 [listing 2 of 2 here] | – | – | – | – | inhibition [11]: Active

Reference: ChEMBL document CHEMBL3286184, “Antiplasmodial activity of synthetic ellipticine derivatives and an isolated analog” (Bioorg Med Chem Lett, 2014)
